SMILES strings stand for the structures.

The subject of one assay is Human immunodeficiency virus 1. The experiment in a line: Anti-HIV activity against HIV-1 in Molt-4 cells using 7-day infective assay. Format: functional, organism-based. The following applies: Human immunodeficiency virus 1, MOLT-4, 168 h. Put shortly: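 Molt-4 cells (3×10^4) infected with 50 tissue culture infectious doses of HIV-1; compound added day 0, cultures refed days 1 and 4 with medium containing compound at initial concentration. On day 7 cells spun down and supernatant RT quantified by microassay; IC50 from RT quantitation.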
Regarding `CC(C)=CCN1Cc2cc(Cl)cc3[nH]c(=S)n(c23)C[C@@H]1C`, inhibition was half-maximal at 0.19 µM (IC50).
Same read-out and setting: for `C[C@H]1[C@H](O)c2c(c3c(c4c(-c5ccccc5)cc(=O)oc24)OC(C)(C)C=C3)O[C@@H]1C` the value was 1.4 µM; for `C[C@@H]1[C@@H](C)Oc2c3c(c4c(-c5ccccc5)cc(=O)oc4c2[C@@H]1O)OC(C)(C)C=C3`, 1.6 µM.

For a further assay, the system named is MOLT-4. The experiment in a line: Tested for cytotoxicity in Molt-4 cells by XTT assay. It is filed as functional, cell-based. Conditions: Homo sapiens. Put shortly:
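Molt-4 cells plated at 3×10^4 cells/well with compound; on day 7 XTT conversion to formazan measured, with trypan blue microscopic examination also used; IC50 derived.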
Consider `C[C@@H]1[C@H](O)c2c(c3c(c4c(-c5ccccc5)cc(=O)oc24)OC(C)(C)C=C3)O[C@@H]1C`, for which the concentration for half-maximal inhibition (IC50) is 33 µM.
Still for that read-out and setting: the same measure for `CC(C)=CCN1Cc2cc(Cl)cc3[nH]c(=S)n(c23)C[C@@H]1C`: 19 µM; for `C[C@H]1Oc2c3c(c4c(-c5ccccc5)cc(=O)oc4c2C(=O)[C@@H]1C)OC(C)(C)C=C3`: 18 µM; for `C[C@@H]1C(=O)c2c(c3c(c4c(-c5ccccc5)cc(=O)oc24)OC(C)(C)C=C3)O[C@@H]1C`: 6.2 µM.
Turning to `C[C@H]1[C@H](O)c2c(c3c(c4c(-c5ccccc5)cc(=O)oc24)OC(C)(C)C=C3)O[C@@H]1C`, the IC50 amounted to 55 µM.
`C[C@H]1[C@@H](C)Oc2c3c(c4c(-c5ccccc5)cc(=O)oc4c2[C@@H]1O)OC(C)(C)C=C3` came in with an IC50 of 15 µM.
The same measure, in the same setting: for `C[C@@H]1[C@@H](C)Oc2c3c(c4c(-c5ccccc5)cc(=O)oc4c2[C@@H]1O)OC(C)(C)C=C3` the value was 25 µM.

The next assay deals with Human immunodeficiency virus type 1 reverse transcriptase (Human immunodeficiency virus 1, UniProt Q72547, Y181L). The experiment in a line: Inhibitory concentration against HIV-1 reverse transcriptase mutant (Tyr-181 to Leu).
Settings: not given
Put shortly: (§1)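 Scintillation proximity assay for RNA-dependent DNA polymerase activity of recombinant purified RT. The template is a 50-mer RNA annealed at its 5'-end to a biotinylated 17-mer DNA primer. Buffer is 50 mM Tris-HCl pH 8.0 with 80 mM KCl, 10 mM MgCl2, 10 mM DTT and 0.012% CHAPS. Final levels are 2 nM RT, 39 nM template-primer, 75 nM each dATP/dCTP/dGTP/[3H]TTP, and inhibitor serially diluted over 90 μM–0.01 nM. RT, template-primer and inhibitor are preincubated 15 min at 37 °C. The reaction runs 10 min at 37 °C and is stopped with EDTA. Incorporated label is captured on streptavidin scintillant beads and counted to give IC50.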
Compound `C[C@H]1[C@H](O)c2c(c3c(c4c(-c5ccccc5)cc(=O)oc24)OC(C)(C)C=C3)O[C@@H]1C` yielded a half-inhibitory concentration (IC50) of 0.41 µM.

The target of a further assay is Human immunodeficiency virus type 1 reverse transcriptase (Human immunodeficiency virus 1, UniProt Q72547). Description: Inhibitory concentration against HIV-1 reverse transcriptase in scintillation proximity assay.
Settings: not given
Put shortly: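 Recombinant purified HIV-1 RT (2 nM) with 39 nM 50-mer RNA template annealed to biotinylated 17-mer DNA primer; 75 nM dATP, dCTP, dGTP and [3H]TTP. Buffer 50 mM Tris-HCl pH 8.0, 80 mM KCl, 10 mM MgCl2, 10 mM DTT, 0.012% CHAPS. Enzyme, template-primer and inhibitor (90 μM–0.01 nM) preincubated 15 min at 37 °C; reaction 10 min at 37 °C, EDTA stop, streptavidin scintillant beads, scintillation counting.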
For the compound `C[C@@H]1[C@H](O)c2c(c3c(c4c(-c5ccccc5)cc(=O)oc24)OC(C)(C)C=C3)O[C@@H]1C`, the IC50 is 30 µM.
Same read-out and setting: for `C[C@H]1Oc2c3c(c(/C(=C\C(=O)O)c4ccccc4)c(O)c2C(=O)[C@@H]1C)OC(C)(C)C=C3` the value was above 100 µM; for `CC(=O)O[C@H]1c2c(c3c(c4c(-c5ccccc5)cc(=O)oc24)OC(C)(C)C=C3)O[C@H](C)[C@H]1C`, above 100 µM.
The compound `CC(=O)O[C@@H]1c2c(c3c(c4c(-c5ccccc5)cc(=O)oc24)OC(C)(C)C=C3)O[C@H](C)[C@H]1C` came in with an IC50 of 0.72 µM.
Still for that read-out and setting: for `C[C@@H]1C(=O)c2c(O)c(/C(=C\C(=O)O)c3ccccc3)c3c(c2O[C@@H]1C)C=CC(C)(C)O3` the value was above 100 µM; for `CC1=Cc2c(c3c(c4c(-c5ccccc5)cc(=O)oc24)OC(C)(C)C=C3)O[C@@H]1C`, 9 µM.
Consider `CC(C)=CCN1Cc2cc(Cl)cc3[nH]c(=S)n(c23)C[C@@H]1C`, for which the IC50 was 0.7 µM.
Take `C[C@@H]1[C@H](C(=O)c2ccc(Br)cc2)c2c(c3c(c4c(-c5ccccc5)cc(=O)oc24)OC(C)(C)C=C3)O[C@@H]1C`: the IC50 is 46 µM.
For `C[C@H]1Oc2c3c(c4c(-c5ccccc5)cc(=O)oc4c2C(=O)[C@@H]1C)OC(C)(C)C=C3`, the midpoint of inhibition, the IC50, lay at 10 µM.
`C[C@@H]1C(=O)c2c(c3c(c4c(-c5ccccc5)cc(=O)oc24)OC(C)(C)C=C3)O[C@@H]1C` came in with an IC50 of 100 µM.
Same read-out and setting: for `C[C@H]1[C@H](O)c2c(c3c(c4c(-c5ccccc5)cc(=O)oc24)OC(C)(C)C=C3)O[C@@H]1C` the value was 0.038 µM; for `C[C@H]1[C@@H](C)Oc2c3c(c4c(-c5ccccc5)cc(=O)oc4c2[C@@H]1O)OC(C)(C)C=C3`, 11 µM.
Same read-out and setting: the same measure for `C[C@@H]1[C@@H](C)Oc2c3c(c4c(-c5ccccc5)cc(=O)oc4c2[C@@H]1O)OC(C)(C)C=C3`: 0.13 µM.
On the same count and under the same terms, the same measure for `CC1[C@H](O)c2c(c3c(c4c(-c5ccccc5)cc(=O)oc24)O[C@@H]2[C@H]3C2(C)C)O[C@@H]1C` (single isomer, unassigned): above 100 µM.
In turn, `CC1[C@H](O)c2c(c3c(c4c(-c5ccccc5)cc(=O)oc24)O[C@H]2[C@@H]3C2(C)C)O[C@@H]1C` (single isomer, unassigned) gave a 50% inhibitory concentration (IC50) of 70 µM.

System in the next assay: not listed separately
The experiment in a line: Selectivity index is the ratio of cytotoxicity in Molt-4 cells and anti-HIV- IC50. Format: functional.
Settings: not given
Put shortly:
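Selectivity index = cytotoxicity IC50 (XTT, Molt-4, day 7) divided by anti-HIV IC50 (RT quantitation in supernatant 7 days after HIV-1 infection of Molt-4 cells).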
On to `CC(C)=CCN1Cc2cc(Cl)cc3[nH]c(=S)n(c23)C[C@@H]1C`, for which the Selectivity index turned out to be 100.
On the same count and under the same terms, the same measure for `C[C@H]1[C@H](O)c2c(c3c(c4c(-c5ccccc5)cc(=O)oc24)OC(C)(C)C=C3)O[C@@H]1C`: 39; for `C[C@@H]1[C@@H](C)Oc2c3c(c4c(-c5ccccc5)cc(=O)oc4c2[C@@H]1O)OC(C)(C)C=C3`: 16.

For the next assay, the target named is Human immunodeficiency virus type 1 reverse transcriptase (Human immunodeficiency virus 1, UniProt Q72547, Y181C). Description: Inhibitory concentration against HIV-1 reverse transcriptase mutant (Tyr-181 to Cys).
Settings: not given
The procedure, abridged:
as §1
The compound `C[C@H]1[C@H](O)c2c(c3c(c4c(-c5ccccc5)cc(=O)oc24)OC(C)(C)C=C3)O[C@@H]1C` came in with an IC50 of 0.16 µM.
